# In ChEMBL document CHEMBL1129560, “Nucleoside conjugates. 15. Synthesis and biological activity of anti-HIV nucleoside conjugates of ether and thioether phospholipids” (J Med Chem, 1996):
# What was measured:
# CCRF-CEM [1] = assay: Effective concentration against HIV-1-infected CEM cells in mice administered intraperitoneally; assay type: functional, cell-based; conditions: Homo sapiens, in the assay text read “in vitro” for “in mice administered intraperitoneally”
# Summary of the method: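 Conjugates were given as micellar suspensions made by sonication, in HIV-1-infected CEM cells. EC50 is the concentration protecting infected cells by 50%. IC50 is the concentration reducing viable cell number by 50%.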
# CCRF-CEM [2] = assay: Ability to reduce viable cell number on HIV-1-infected CEM cells in vitro; conditions: Homo sapiens
# [3] = Time taken to decrease plasma concentration to half of its initial concentration after ip administration; assay type: ADME, organism-based
# Summary of the method: (§1)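 Female NIH-Swiss mice (25–30 g) received one dose of micellar conjugate ip at 394 mg/kg (equivalent to 100 mg/kg parent nucleoside), or the parent at 100 mg/kg ip. An iv arm gave 205 mg/kg conjugate or 50 mg/kg parent. Three mice were taken per time point up to 24 h. Serum nucleoside was measured by HPLC-UV at 260 nm. Analysis was noncompartmental, with t1/2 = 0.693/λz.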
# [4] = Pharmacokinetic parameter AUC in mice following a single dose intraperitoneal administration of the compound; conditions: mouse, in vivo, ip
# [5] = Time taken to decrease plasma concentration to half of its initial concentration after iv administration; assay type: ADME, organism-based
# [6] = Time taken to decrease plasma concentration to half of its initial concentration after intraperitoneal administration; assay type: ADME, organism-based; conditions: ip; summary of the method: as §1
Structure (SMILES),EC50 (CCRF-CEM [1]) [µM],IC50 (CCRF-CEM [2]) [µM],half-life [3] [h],AUC [4] [ng·h/mL],half-life [5] [h],half-life [6] [h]
CCCCCCCCCCCCCCCC(=O)OC(COCCCCCCCCCCCCCC)COP(=O)(O)OP(=O)(O)OC[C@H]1O[C@@H](n2cc(C)c(=O)[nH]c2=O)C[C@@H]1N=[N+]=[N-] (some centres not stated),57,14000,–,–,–,–
Cc1cn([C@H]2C[C@H](N=[N+]=[N-])[C@@H](CO)O2)c(=O)[nH]c1=O [ZIDOVUDINE],0.186,191,0.28,175000,–,–
CCCCCCCCCCCCCCCCCCSCC(COP(=O)([O-])OP(=O)([O-])OC[C@H]1O[C@@H](n2ccc(=O)[nH]c2=O)C[C@@H]1N=[N+]=[N-])OC(=O)CCCCCCCCCCCCCCC.[Na+].[Na+] (some centres not stated),17,380,–,–,6.5,–
CCCCCCCCCCCCCCCCCCSCC(COP(=O)([O-])OP(=O)([O-])OC[C@H]1O[C@@H](n2cc(C)c(=O)[nH]c2=O)C[C@@H]1N=[N+]=[N-])OC(=O)CCCCCCCCCCCCCCC.[Na+].[Na+] (some centres not stated),< 0.58,120,–,25800,–,5.69
[N-]=[N+]=N[C@H]1C[C@H](n2ccc(=O)[nH]c2=O)O[C@@H]1CO [NAVURIDINE],–,–,–,42300,0.89,–
CCCCCCCCCCCCCCCCCCSCC(COP(=O)(O)OP(=O)(O)OC[C@@H]1CC[C@H](n2ccc(N)nc2=O)O1)OC(=O)CCCCCCCCCCCCCCC (some centres not stated),130,2800,–,–,–,–
